Data on 17 molecules can be found in ChEMBL document CHEMBL1145346, “Probing hot spots at protein-ligand binding sites: a fragment-based approach using biophysical methods” (J Med Chem, 2006).

Activity calls are given as the source filed them. The rule behind the calls is not given here. Where only a bound is given, the exact number is not on record here.

Data set [1] has as its target T1, 2-dehydropantoate 2-reductase (Escherichia coli K-12, UniProt P0A9J4).
T1 sequence (P0A9J4 whole entry): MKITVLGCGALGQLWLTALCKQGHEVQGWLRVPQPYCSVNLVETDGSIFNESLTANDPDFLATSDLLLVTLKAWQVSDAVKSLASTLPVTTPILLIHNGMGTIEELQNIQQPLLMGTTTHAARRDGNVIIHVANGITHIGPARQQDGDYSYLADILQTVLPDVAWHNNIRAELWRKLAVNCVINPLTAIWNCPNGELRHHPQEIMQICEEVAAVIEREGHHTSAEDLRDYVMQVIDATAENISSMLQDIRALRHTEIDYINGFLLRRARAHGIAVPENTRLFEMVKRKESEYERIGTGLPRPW
As to the kind of experiment: Binding affinity to Escherichia coli KPR. The format is single protein. The procedure, abridged:
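Isothermal titration calorimetry with His6-tagged E. coli KPR in 0.1 M HEPES/HCl, pH 7.7, at 27 °C. Data were corrected for heat of dilution and fitted to a single-site binding model. For weak ligands (Kd > 100 µM), stoichiometry was fixed at n = 1, determined from active-site titrations with NADPH or NADP+. Errors are from curve fitting for single runs, or SD across multiple experiments.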

The target in data set [2] is T2, 2-dehydropantoate 2-reductase (Escherichia coli K-12) (UniProt P0A9J4).
T2 sequence (whole entry): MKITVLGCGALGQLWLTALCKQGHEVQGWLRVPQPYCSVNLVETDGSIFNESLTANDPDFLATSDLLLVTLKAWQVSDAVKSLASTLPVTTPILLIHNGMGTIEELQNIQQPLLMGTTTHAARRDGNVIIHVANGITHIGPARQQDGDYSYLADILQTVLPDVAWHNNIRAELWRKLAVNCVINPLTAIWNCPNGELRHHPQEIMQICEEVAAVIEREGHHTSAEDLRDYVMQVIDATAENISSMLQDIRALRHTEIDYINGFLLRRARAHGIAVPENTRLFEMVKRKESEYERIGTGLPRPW
As to the kind of experiment: Inhibition of Escherichia coli KPR at 1 mM. In outline: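 Single-point screen of His6-tagged E. coli KPR activity at pH 7.5-7.7. Ligand was tested at 1 mM with 20 µM NADPH, 1 mM ketopantoate and 2 nM enzyme. The result is reported as percent inhibition.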

Data set [3] concerns the target T1, 2-dehydropantoate 2-reductase. The data set is described as follows: Inhibition of Escherichia coli KPR. The format is single protein. In outline: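 His6-tagged E. coli KPR assayed at pH 7.5-7.7. It catalyses ketopantoate reduction with NADPH as cofactor. In the screen, ligand was tested at 1 mM with 20 µM NADPH, 1 mM ketopantoate and 2 nM enzyme. Ki was measured with five inhibitor concentrations against six NADPH concentrations, with NADPH as the varied substrate, and data were fitted to competitive or noncompetitive inhibition equations.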

Data set [4] concerns the target T2, 2-dehydropantoate 2-reductase (Escherichia coli K-12). As to the kind of experiment: Inhibition of Escherichia coli KPR at 5 mM.
Data set [5] shares this target. The settings on record: Homo sapiens; 11 mM.
Data set [6] shares this target. The data set is described as follows: Inhibition of Escherichia coli KPR at 20 mM.
In data set [7] the target is 2-dehydropantoate 2-reductase (Escherichia coli) (UniProt P0A9J4). As to the kind of experiment: Inhibition of Escherichia coli KPR.

A word on the Kd: it is a measure of binding affinity in units of concentration. A high value points to lower affinity. The Ki is the equilibrium dissociation constant of an inhibitor or competing ligand from its target. High values mean lower affinity, low ones higher affinity. As for `Nc1ncnc2c1ncn2[C@@H]1O[C@H](COP(=O)(O)O)[C@@H](O)[C@H]1OP(=O)(O)O`, binding in data set [1] was characterised by a dissociation constant (Kd) of 100 µM. Also, the outcome in data set [2] was Active. In data set [3], this molecule came in with an inhibition constant Ki of 240 µM.
Taken in the same sequence, the figures for `Nc1ncnc2c1ncn2[C@@H]1O[C@H](COP(=O)(O)OP(=O)(O)OCC2OC(O)[C@H](O)[C@@H]2O)[C@@H](O)[C@H]1OP(=O)(O)O` (stereo partly drawn) were 61 µM, “Active” and 200 µM.
The molecule `NC(=O)C1=CN(C2OC(COP(=O)(O)OP(=O)(O)OC[C@H]3O[C@@H](n4cnc5c(N)ncnc54)[C@H](O)[C@@H]3O)[C@H](O)[C@@H]2O)C=CC1` (stereo partly drawn) gave a Kd in data set [1] of 66 µM.
For the molecule `Nc1nc2c(ncn2[C@@H]2O[C@H](COP(=O)(O)OP(=O)(O)O)[C@@H](O)[C@H]2O)c(=O)[nH]1`, in data set [1], the affinity, expressed as Kd, was 373 µM.
As usually defined, the inhibition is the share of the control response that was lost under treatment. Read a high inhibition as a response far below the control. `NC(=O)c1ccc[n+]([C@@H]2O[C@H](COP(=O)([O-])O)[C@@H](O)[C@H]2O)c1` gave an inhibition in data set [4] of 0%.
For `NC(=O)c1cccnc1`, the inhibition in data set [5] is 0%.
Consider `Nc1ncnc2c1ncn2[C@@H]1O[C@H](COP(=O)(O)OP(=O)(O)OCC2OC(O)[C@H](O)[C@@H]2O)[C@@H](O)[C@H]1O` (stereo partly drawn), for which, in data set [4], the inhibition was 0%.
In turn, `Nc1ncnc2c1ncn2[C@@H]1O[C@H](COP(=O)(O)OP(=O)(O)OC[C@H]2OC(O)[C@H](O)[C@@H]2O)[C@@H](O)[C@H]1O` (stereo partly drawn) [ADENOSINE DIPHOSPHATE RIBOSE] gave a Kd in data set [1] of 6300 µM.
`Nc1ncnc2c1ncn2[C@@H]1O[C@H](COP(=O)(O)OP(=O)(O)O)[C@@H](O)[C@H]1O` [ADENOSINE DIPHOSPHATE] showed a Kd in data set [1] of 360 µM. The result in data set [2] was Active. The molecule further showed a Ki in data set [3] of 1050 µM.
Molecule `Nc1ncnc2c1ncn2[C@@H]1O[C@H](COP(=O)(O)O)[C@@H](O)[C@H]1O` [ADENOSINE PHOSPHATE] returned a Kd in data set [1] of more than 5000 µM. In addition, in data set [2], the outcome was Active. The same molecule came in with a Ki in data set [3] of 6300 µM.
The matching figures for `Nc1ncnc2c1ncn2[C@@H]1O[C@H](COP(=O)(O)OP(=O)(O)OP(=O)(O)O)[C@@H](O)[C@H]1O` [ADENOSINE TRIPHOSPHATE]: 130 µM, “Active” and 610 µM.
The molecule `Nc1nc2c(ncn2[C@@H]2O[C@H](COP(=O)(O)OP(=O)(O)OP(=O)(O)O)[C@@H](O)[C@H]2O)c(=O)[nH]1` [GUANOSINE TRIPHOSPHATE] registered a Kd in data set [1] of 153 µM.
Regarding `NC(=O)c1ccc[n+]([C@@H]2O[C@H](COP(=O)([O-])OP(=O)(O)OC[C@H]3O[C@@H](n4cnc5c(N)ncnc54)[C@H](O)[C@@H]3O)[C@@H](O)[C@H]2O)c1` [NADIDE], the affinity in data set [1], expressed as Kd, was 6900 µM. In data set [6], the inhibition came to 10%.
Molecule `NC(=O)c1ccc[n+]([C@@H]2O[C@H](COP(=O)([O-])OP(=O)(O)OC[C@H]3O[C@@H](n4cnc5c(N)ncnc54)[C@H](OP(=O)(O)O)[C@@H]3O)[C@@H](O)[C@H]2O)c1` [NICOTINAMIDE ADENINE DINUCLEOTIDE PHOSPHATE] showed a Kd in data set [1] of 5.8 µM.
In data set [3], `O=P(O)(O)O` [PHOSPHORIC ACID] showed a Ki of 27000 µM.
The molecule `NC(=O)c1ccc[n+]([C@@H]2O[C@H](COP(=O)([O-])OP(=O)(O)OC[C@H]3O[C@@H](n4cnc5c(N)ncnc54)[C@H](OP(=O)(O)O)[C@@H]3O)[C@@H](O)[C@H]2O)c1` [SODIUM beta-NICOTINAMIDE ADENINE DINUCLEOTIDE PHOSPHATE] gave a Kd in data set [1] of 0.26 µM.

B1: 2-dehydropantoate 2-reductase (Escherichia coli K-12), P0A9J4 (protein)
chain: MKITVLGCGALGQLWLTALCKQGHEVQGWLRVPQPYCSVNLVETDGSIFNESLTANDPDFLATSDLLLVTLKAWQVSDAVKSLASTLPVTTPILLIHNGMGTIEELQNIQQPLLMGTTTHAARRDGNVIIHVANGITHIGPARQQDGDYSYLADILQTVLPDVAWHNNIRAELWRKLAVNCVINPLTAIWNCPNGELRHHPQEIMQICEEVAAVIEREGHHTSAEDLRDYVMQVIDATAENISSMLQDIRALRHTEIDYINGFLLRRARAHGIAVPENTRLFEMVKRKESEYERIGTGLPRPW
What is called Km is the concentration of substrate that gives half-maximal velocity. Turning to B1, the Km in data set [7] came to 750 µM.
